Screens: PubChem BioAssay, SRMLSC
Fibroblast inh – blocks proliferation of human lung fibroblasts; LL 47 human lung fibroblast viability, ATP luminescence; hits give low values; viability, % at 10 µM; 1.1% of 85,000 active;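 active = viability at or below 50% in the single dose screen; inactive = viability above 50%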;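 also: compound exposure lasted 72 h before the ATP readout; 100% = median luminescence of untreated cell-only wells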
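Times – overnight cell rest, 72 h compound treatment at 37 °C · Test system – human lung fibroblast line LL 47, low passage · Amount – 1,150 cells in each well · Controls – cell-only wells, no compound · Doses – 0.1% DMSO in all compound wells · Measured by – CellTiter-Glo luminescence · Buffer or medium – IMEM plus 15% FBS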
HUVEC inhibit – blocks proliferation of human endothelial cells; HUVEC proliferation, CellTiter-Glo luminescence, 72 h; hits give low values; viability, % at 10 µM (by protocol); 1.1% of 86,000 active;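 active = viability at or below 30%; inactive = viability above 30%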;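 also: 100% = median luminescence of DMSO-only cell control wells on each plate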
H69AR inhibit – blocks growth of human H69AR lung tumor cells; viability, % at 10 µM; 6% of 85,000 active; AID 598; H69AR lung tumor viability, ATP luminescence, 72 h; hits give low values;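 active = viability at or below 40%; inactive = viability above 40%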;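 also: multidrug resistant small cell line overexpressing MRP-1 efflux transporter; 100% = mean luminescence of untreated control wells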
PTEN del growth – growth suppressors of cells with PTEN tumor suppressor deletion; HCT116 PTEN-null viability, CellTiter-Glo, 60 h; hits give low values; viability, % at 10 µM; 1.2% of 140,000 active; AID 827;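 active = viability at or below a set limit, 4 SD under the median of all tested compounds, cut at about 3.7% in these data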;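 also: PTEN knockout HCT116 line with beta catenin targeted HCT116 as companion control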
bCat KO growth – beta-catenin-lacking colon tumor cell growth suppression; HCT116 beta-catenin knockout viability, CellTiter-Glo, 60 h; hits give low values; 1.5% of 140,000 active; AID 818; viability, % at 10 µM;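 active = viability at or under a set limit, the compound median less 4 SD, cut at about 6% in these data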;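 also: 0% = Hyamine 1622 control at 20 µM and 100% = untreated cell control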
* = called active by the depositor; · = not tested or not shown. Only a selection was taken, and hits are over-represented in it overall.

SMILES	Fibroblast inh	HUVEC inhibit	H69AR inhibit	PTEN del growth	bCat KO growth
COc1ccc(OC)c(NC(=O)COC(=O)CN(C)S(=O)(=O)c2ccc(C)cc2)c1	·	·	·	102	85
CCS(=O)(=O)N1CCN(c2ccc([N+](=O)[O-])c(N3CCOCC3)c2)CC1	·	·	·	92	88
CCc1ccc(OCC(=O)N/N=C\c2ccco2)c([N+](=O)[O-])c1	·	·	·	91	95
O=C(NC(=S)Nc1cc(-c2nc3ccccc3[nH]2)ccc1Cl)c1ccc2c(c1)OCO2	·	·	·	1.5*	1.6*
Cc1cccc(NC(=O)Cn2c(/C=C/c3ccccc3)nc3ccccc32)c1	·	·	·	59	58
COc1ccc2oc(=O)c(-c3nnc(NCc4ccco4)s3)cc2c1	95	20*	2.6*	3.8*	4.2*
C=CCSc1nc(C)cc(/C=C\c2ccccc2)c1C#N	·	·	·	97	98
CCc1cccc(CC)c1NC(=O)CSc1nc2ccc(N3C(=O)C4C(C3=O)[C@H]3C=C[C@@H]4C3)cc2s1 (some centres undefined)	·	·	·	76	68
O=C(O)CC1CCC(=C(Cl)Cl)C1 (centres undefined)	86	81	1.3*	6	7
Nc1nc(CN2CCN(c3ccccc3)CC2)nc(N2CCCc3ccccc32)n1	99	80	·	104	96
COCCCNC(=O)c1ccc(Cn2c(=O)c3ccccc3n(Cc3ccccc3C#N)c2=O)cc1	72	56	18*	52	55
O=C(Nc1nc(-c2ccccc2)cs1)c1ccc2c(c1)S(=O)(=O)c1ccccc1C2=O	·	·	·	2.5*	4.0*
COc1cc2c(cc1Cl)/C(=C\CCN(C)C)c1ccccc1S2	·	·	·	13	13
Nc1nonc1C(=O)NCCNCc1c(OCc2ccccc2F)ccc2ccccc12	61	43	12*	48	54
Cc1ccc(NC(=O)CC(O)(C(F)(F)F)C(F)(F)F)cc1	96	110	22*	90	100
O=C(NNc1nc2cc3c(cc2s1)OCO3)c1cccc(F)c1	·	·	·	0.2*	0.6*
CCC(C)NC(=O)C1CC(c2cccc(OC)c2)=NO1 (centres undefined)	90	92	86	94	104
CC(NC(=O)COC(=O)/C(=C/c1cccs1)c1cccs1)c1ccccc1 (centres undefined)	·	·	·	74	87
CCC(Sc1nc2cc3c(cc2c(=O)n1Cc1ccco1)OCO3)C(=O)NCCOC (centres undefined)	97	109	88	100	102
O=C1COc2ccc(C(=O)CSc3nnc(Cc4cccs4)n3-c3ccc(Cl)cc3)cc2N1	98	83	27*	77	80
Cc1ccc(-c2nc3ccccc3o2)cc1NC(=S)NC(=O)c1cccs1	·	·	·	73	94
COc1ccc(N2CCN(Cc3cc(=O)oc4cc(-c5ccccc5)c(O)cc34)CC2)cc1	7.6*	32	3.1*	6	14
Oc1ccc2ccccc2c1/C=N/Nc1nnc(-c2ncc[nH]2)c2ccccc12	·	·	·	2.1*	4.9*
COC(=O)c1cccc(NS(=O)(=O)c2cccs2)c1C	92	92	105	85	84
CS(=O)(=O)c1ccc(Cl)c(NC(=O)CSc2nc3ccccc3c(=O)n2CCCN2CCOCC2)c1	·	·	·	93	93
SMILES	Fibroblast inh	HUVEC inhibit	H69AR inhibit	PTEN del growth	bCat KO growth
COc1ccc(NC(=O)Cn2nnc(-c3ccccc3NS(=O)(=O)c3ccc(OC)cc3)n2)cc1	·	·	·	11	10
CCN(CC)C(=O)Cn1nc(-c2ccccc2O)nc1SCC(=O)Nc1ccc(OC)cc1	93	78	35*	75	84
CC(=O)OC(C(=O)Nc1ccccc1C)C(OC(C)=O)C(OC(C)=O)C(OC(C)=O)C(=O)Nc1ccccc1C (centres undefined)	101	96	92	·	·
CCCNC(=O)NCCc1c(C)[nH]c2ccccc12	101	101	93	100	99
CC(C(=O)N1CCc2ccccc21)n1cccc1 (centres undefined)	96	95	102	94	97
CCn1ncc(C2=NOC(C(=O)NCc3ccccc3)C2)c1C (centres undefined)	49*	50	26*	19	15
N#C[C@H]1[C@H](c2ccccc2)[C@](C#N)(C(=O)c2ccccc2)[C@@H]2C=Cc3ccccc3N21	·	·	·	3.3*	5.3*
O=C(/C=C/c1ccccc1)c1ccc2c3c(cccc13)CC2	·	·	·	1.8*	1.4*
CNC(CC(=O)c1ccc([N+](=O)[O-])cc1)C(Cl)(Cl)Cl (centres undefined)	·	·	·	3.4*	2.6*
